ChEMBL document CHEMBL1126776, “Antihyperglycemic activity of novel naphthalenyl 3H-1,2,3,5-oxathiadiazole 2-oxides” (1993)
Several values for one entry are separate records, joined by “and”; a condition that tells them apart may be missing. Identical values can stand only once.

How the values were obtained:
Mus musculus [1] = assay: Percentage change in plasma glucose after 4 days of treatment in db/db mouse at 5 mg/kg (po) in a postprandial assay
Mus musculus [2] = assay: Percentage change in plasma glucose after 4 days of treatment in db/db mouse at 1 mg/kg (po) in a postprandial assay
Mus musculus [3] = assay: Percentage change in plasma glucose after 4 days of treatment in db/db mouse at 1 mg/kg (po) in a postprandial assay; type: functional
Summary of the method: (§1)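 Male db/db (C57BL/KsJ) mice; postprandial assay after 4 days of oral dosing. Result is % change in plasma glucose relative to the vehicle-treated group. Values are mean ± SE with 4–6 mice per group; p < 0.05 flagged.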

Mus musculus [4] = assay: Percentage change in plasma glucose after 4 days of treatment in db/db mouse at 100 mg/kg (po) in a postprandial assay; type: functional
Summary of the method: as §1

Mus musculus [5] = assay: Percentage change in plasma glucose after 4 days of treatment in db/db mouse at 20 mg/kg (po) in a postprandial assay; type: functional
Summary of the method: as §1

Mus musculus [6] = assay: Percentage change in plasma glucose after 4 days of treatment in db/db mouse at 5 mg/kg (po) in a postprandial assay; type: functional
Summary of the method: as §1

Mus musculus [7] = assay: Plasma glucose after treatment in obese ob/ob mice at 50 mg/kg (po); type: functional
Summary of the method: (§2)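 Female obese ob/ob (C57BL/6J) mice, 3-5 months old, fed ad libitum. Oral gavage once daily for 10 days, vehicle 0.2 mL 2% Tween 80/saline (w/v). Decapitated 4 h after the last dose; blood assayed for glucose. Mean ± SEM; p < 0.05 versus vehicle.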

Mus musculus [8] = assay: Plasma glucose after treatment in obese ob/ob mice at 200 mg/kg (po); type: functional
Summary of the method: as §2

Rattus norvegicus [9] = assay: Volume of water consumed by the rat at a dose of 25 mg/kg; type: functional
Summary of the method: (§3)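 Male Sprague-Dawley rats (nondiabetic), dosed daily by mouth for 11 days. Urine collected over 24 h and assayed for glucose; urine volume, water intake and food intake also measured. Values are mean ± SE, n = 6 per group.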

Rattus norvegicus [10] = assay: Amount of food consumed by the rat at a dose of 25 mg/kg; type: functional
Summary of the method: as §3

Rattus norvegicus [11] = assay: Volume of urine collected after treatment in nondiabetic rats at the dose of 10 mg/kg; type: functional
Summary of the method: as §3

Rattus norvegicus [12] = assay: Plasma glucose levels of nondiabetic rats after 1 hour of drug administration (25 mg/Kg, po); type: functional
Summary of the method: (§4)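 Single oral dose to male Sprague-Dawley nondiabetic rats. Tail-tip blood sampled before dosing and at 1, 2 and 4 h after dosing for plasma glucose. Mean ± SE, n = 5 per group; compared with the respective vehicle group.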

Rattus norvegicus [13] = assay: Volume of water consumed by the rat at a dose of 5 mg/kg; type: functional
Summary of the method: as §3

Rattus norvegicus [14] = assay: Change in plasma glucose levels of streptozocin-diabetic rats wtih type I diabetes at dose of 25 mg/kg, po; type: functional
Summary of the method: (§5)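 Male Sprague-Dawley rats made diabetic with streptozocin (100 mg/kg, ip). Drug or vehicle given orally once daily for 3 weeks. Tail-tip blood taken 90 min after the last dose and assayed for plasma glucose. Mean ± SE, n = 9-12 per group.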

Rattus norvegicus [15] = assay: Change in plasma glucose levels of streptozocin-diabetic rats wtih type I diabetes at dose of 5 mg/kg, po; type: functional
Summary of the method: as §5

Rattus norvegicus [16] = assay: Amount of food consumed by the rat at a dose of 10 mg/kg; type: functional
Summary of the method: as §3

Rattus norvegicus [17] = assay: Volume of water consumed by the rat at a dose of 10 mg/kg; type: functional
Summary of the method: as §3

Rattus norvegicus [18] = assay: Volume of urine collected after treatment in nondiabetic rats at the dose of 25 mg/kg; type: functional
Summary of the method: as §3

Rattus norvegicus [19] = assay: Plasma glucose levels of nondiabetic rats after 2 hour of drug administration (25 mg/Kg, po); type: functional
Summary of the method: as §4

Rattus norvegicus [20] = assay: Plasma glucose levels of nondiabetic rats after 0 hour of drug administration (25 mg/Kg, po); type: functional
Summary of the method: as §4

Rattus norvegicus [21] = assay: Amount of food consumed by the rat at a dose of 5 mg/kg; type: functional
Summary of the method: as §3

Rattus norvegicus [22] = assay: Change in urinary glucose excretion of nondiabetic rats at the dose of 25 mg/kg; type: functional, Urine
Mus musculus [23] = assay: Plasma glucose after treatment in obese ob/ob mice at 5 mg/kg (po); type: functional
Summary of the method: as §2

Rattus norvegicus [24] = assay: Plasma glucose levels of nondiabetic rats after 4 hour of drug administration (25 mg/Kg, po); type: functional
Summary of the method: as §4

Mus musculus [25] = assay: Plasma glucose after treatment in obese ob/ob mice at 20 mg/kg (po); type: functional
Summary of the method: as §2

Rattus norvegicus [26] = assay: Volume of urine collected after treatment in nondiabetic rats at the dose of 5 mg/kg; type: functional
Summary of the method: as §3

[27] = dose 5 mg/kg, in the assay text read “5 mg/kg” for “100 mg/kg”

COc1cccc2cc(CC3=NOS(=O)N3)ccc12 (centres undefined)
Change (Mus musculus [1]): <-15%
Change (Mus musculus [2]): <-15%

O=S1NC(Cc2ccc3ccccc3c2Cl)=NO1 (centres undefined)
Change (Mus musculus [3]): <-15%
Change (Mus musculus [4]; [27]): -27%

COc1ccc2cc(CC3=NOS(=O)N3)ccc2c1 (centres undefined)
Change (Mus musculus [5]): <-15%

COc1c(CC2=NOS(=O)N2)cc(Cl)c2ccccc12 (centres undefined)
Change (Mus musculus [3]): -17%
Change (Mus musculus [6]): -31%

O=S1NC(CCCc2ccc3ccccc3c2)=NO1 (centres undefined)
Change (Mus musculus [5]): <-15%

CN(C)C(=N)NC(=N)N [METFORMIN]
Glucose level (Mus musculus [7]): 253 mg/dL
Glucose level (Mus musculus [8]): 208 mg/dL

COC(CC1=NOS(=O)N1)c1ccc2ccccc2c1 (centres undefined)
Change (Mus musculus [5]): <-15%

O=S1NC(COc2ccc3ccccc3c2)=NO1 (centres undefined)
Change (Mus musculus [5]): <-15%

O=S1NC(Cc2ccc3ccccc3c2)=NO1 (centres undefined)
Change (Mus musculus [5]): -37%
Change (Mus musculus [6]): <-15%

O=S1NC(Cc2cc3ccccc3cc2Br)=NO1 (centres undefined)
Change (Mus musculus [3]): <-15%
Change (Mus musculus [6]): -28%

O=S1NC(Cc2ccc3cc(F)ccc3c2Cl)=NO1 (centres undefined)
Change (Mus musculus [1]): <-15%

O=S1NC(Cc2cc3ccccc3cc2Cl)=NO1 (centres undefined)
Change (Mus musculus [3]): <-15%
Change (Mus musculus [4]; [27]): -44%

N#Cc1cccc2ccc(CC3=NOS(=O)N3)cc12 (centres undefined)
Change (Mus musculus [3]): <-15%
Change (Mus musculus [6]): <-15%

Cc1cc2ccccc2c(Br)c1CC1=NOS(=O)N1 (centres undefined)
Change (Mus musculus [3]): <-15%
Change (Mus musculus [6]): -34%

CCc1c(CC2=NOS(=O)N2)ccc2ccccc12 (centres undefined)
Change (Mus musculus [3]): <-15%
Change (Mus musculus [4]; dose 5 mg/kg, in the assay text read “at 5 mg/kg” for “at 100 mg/kg”): -24%

C=Cc1cccc2cc(CC3=NOS(=O)N3)ccc12 (centres undefined)
Change (Mus musculus [6]): -17%

Cc1cccc2cc(CC3=NOS(=O)N3)ccc12 (centres undefined)
Change (Mus musculus [3]): <-15%
Change (Mus musculus [4]; [27]): -37%

Cc1cc2ccccc2cc1CC1=NOS(=O)N1 (centres undefined)
Change (Mus musculus [4]; dose 100 mg/kg): -36% and -20%

O=S1NC(Cc2ccc3cc(Br)ccc3c2)=NO1 (centres undefined)
Change (Mus musculus [3]): <-15%
Change (Mus musculus [6]): -25%

COc1cc2ccccc2cc1CC1=NOS(=O)N1 (centres undefined)
Change (Mus musculus [2]): -16%

COc1ccc(Br)c2cc(CC3=NOS(=O)N3)ccc12 (centres undefined)
Change (Mus musculus [3]): <-15%

O=S1NC(CSc2ccc3ccccc3c2)=NO1 (centres undefined)
Change (Mus musculus [5]): -40%

O=S1NC(Cc2ccc3c(Br)cccc3c2)=NO1 (centres undefined)
Change (Mus musculus [4]; dose 100 mg/kg): -47% and -35%

O=S1NC(CCc2ccc3ccccc3c2)=NO1 (centres undefined)
Change (Mus musculus [5]): -38%

O=S1NC(C(Cc2ccccc2)c2ccc3ccccc3c2)=NO1 (centres undefined)
Change (Mus musculus [5]): <-15%

O=S1NC(Cc2ccc3ccccc3c2Br)=NO1 (centres undefined)
Change (Mus musculus [4]; dose 100 mg/kg): -40% and -21%

O=S1NC(Cc2cc(Br)c3ccccc3c2)=NO1 (centres undefined)
Change (Mus musculus [3]): <-15%
Change (Mus musculus [6]): -21%

CCc1cccc2cc(CC3=NOS(=O)N3)ccc12 (centres undefined)
Change (Mus musculus [3]): <-15%
Change (Mus musculus [4]; [27]): -23%

O=S1NC(c2ccc3ccccc3c2)=NO1 (centres undefined)
Change (Mus musculus [5]): <-15%

O=S1NC(Cc2cc3ccccc3cc2C(F)(F)F)=NO1 (centres undefined)
Change (Mus musculus [3]): <-15%
Change (Mus musculus [4]; [27]): -30%

O=S1NC(CCCCc2ccc3ccccc3c2)=NO1 (centres undefined)
Change (Mus musculus [4]; dose 100 mg/kg): -28%

CSc1cccc2cc(CC3=NOS(=O)N3)ccc12 (centres undefined)
Change (Mus musculus [6]): <-15%

O=S1NC(Cc2ccc3cc(F)ccc3c2Br)=NO1 (centres undefined)
Change (Mus musculus [6]): -16%

O=S1NC(Cc2ccc3ccccc3c2F)=NO1 (centres undefined)
Change (Mus musculus [3]): <-15%
Change (Mus musculus [4]; [27]): -39%

CC(C)(C1=NOS(=O)N1)c1ccc2ccccc2c1 (centres undefined)
Change (Mus musculus [5]): <-15%

CSc1ccc(Br)c2ccc(CC3=NOS(=O)N3)cc12 (centres undefined)
Change (Mus musculus [3]): <-15%
Change (Mus musculus [6]): -19%

C#Cc1cccc2cc(CC3=NOS(=O)N3)ccc12 (centres undefined)
Change (Mus musculus [3]): -19%
Change (Mus musculus [4]; [27]): -45%

O=S1NC(Cc2ccc3c(Cl)cccc3c2)=NO1 (centres undefined)
Consumption (Rattus norvegicus [9]): 59 mL/day
Consumption (Rattus norvegicus [10]): 25 g/day
urine volume (Rattus norvegicus [11]): 23 mL/day
Glucose level (Rattus norvegicus [12]): 120 mg/dL
Consumption (Rattus norvegicus [13]): 49 mL/day
Glucose level (Rattus norvegicus [14]): 255 mg/dL
Glucose level (Rattus norvegicus [15]): 329 mg/dL
Consumption (Rattus norvegicus [16]): 25 g/day
Consumption (Rattus norvegicus [17]): 45 mL/day
urine volume (Rattus norvegicus [18]): 37 mL/day
Glucose level (Rattus norvegicus [19]): 122 mg/dL
Glucose level (Rattus norvegicus [20]): 111 mg/dL
Consumption (Rattus norvegicus [21]): 25 g/day
Glucose level (Rattus norvegicus [22]): 5.7 g dl-1 and 2.1 g day-1
Glucose level (Mus musculus [23]): 223 mg/dL
Glucose level (Rattus norvegicus [24]): 118 mg/dL
Glucose level (Mus musculus [25]): 199 mg/dL
Change (Mus musculus [4]; dose 100 mg/kg): -44% and -21%
urine volume (Rattus norvegicus [26]): 29 mL/day

Cc1cc2ccccc2c(C)c1CC1=NOS(=O)N1 (centres undefined)
Change (Mus musculus [3]): <-15%
Change (Mus musculus [6]): -45%

COc1ccc(Cl)cc1C(=O)NCCc1ccc(S(=O)(=O)NC(=O)NC2CCCCC2)cc1 [GLYBURIDE]
Glucose level (Rattus norvegicus [12]): 71 mg/dL
Glucose level (Rattus norvegicus [19]): 51 mg/dL
Glucose level (Rattus norvegicus [20]): 110 mg/dL
Glucose level (Mus musculus [23]): 297 mg/dL
Glucose level (Rattus norvegicus [24]): 55 mg/dL
Glucose level (Mus musculus [25]): 311 mg/dL

O=S1NC(Cc2ccc3ccc(Cl)cc3c2)=NO1 (centres undefined)
Change (Mus musculus [6]): <-15%

Cc1ccc2ccc(CC3=NOS(=O)N3)cc2c1Br (centres undefined)
Change (Mus musculus [6]): -21%

COc1c(CC2=NOS(=O)N2)ccc2ccccc12 (centres undefined)
Change (Mus musculus [3]): <-15%
Change (Mus musculus [6]): -43%

O=S1NC(Cc2ccc3cccc(Cl)c3c2)=NO1 (centres undefined)
Change (Mus musculus [3]): <-15%
Change (Mus musculus [4]; [27]): -55%

CC1(COc2ccc(CC3SC(=O)NC3=O)cc2)CCCCC1 (centres undefined) [CIGLITAZONE]
Glucose level (Mus musculus [25]): 189 mg/dL

O=S1NC(/C=C/c2ccc3ccccc3c2)=NO1 (centres undefined)
Change (Mus musculus [5]): <-15%

O=S1NC(Cc2ccc3ccc(Br)cc3c2)=NO1 (centres undefined)
Change (Mus musculus [6]): <-15%

COc1ccc2ccc(CC3=NOS(=O)N3)cc2c1 (centres undefined)
Change (Mus musculus [6]): -19%

CC(C1=NOS(=O)N1)c1ccc2ccccc2c1 (centres undefined)
Change (Mus musculus [5]): -49%

Cc1c(CC2=NOS(=O)N2)ccc2ccccc12 (centres undefined)
Change (Mus musculus [4]; dose 100 mg/kg): -36% and -20%

CC(CC1=NOS(=O)N1)c1ccc2ccccc2c1 (centres undefined)
Change (Mus musculus [5]): -27%

O=S1NC(Cc2ccc3c(C(F)(F)F)cccc3c2)=NO1 (centres undefined)
Change (Mus musculus [3]): <-15%
Change (Mus musculus [4]; [27]): -30%

O=S1NC(Cc2ccc3cccc(Br)c3c2)=NO1 (centres undefined)
Change (Mus musculus [4]; dose 100 mg/kg): -59% and -48%

Cc1ccc2ccc(CC3=NOS(=O)N3)cc2c1 (centres undefined)
Change (Mus musculus [5]): -36%
